Legend:
[1] = Terminal half life in patient with hepatic insufficiency at 400 mg, po administered as single dose; type: ADME, organism-based; conditions: human, in vivo
Procedure, shortened: (§1)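 Single 400-mg oral raltegravir dose, fasted (stated for study II); patients and matched healthy controls. Plasma sampled at 0–72 h (to 96 h in hepatic study only), quantified by validated reverse-phase HPLC-MS/MS (LLOQ 2 ng/ml), converted to nM (MW 444.4). Profiles fit biexponentially (Gauss-Newton, Levenberg-Hartley; weighting 1/predicted concentration²); each phase t1/2 = ln(2)/rate constant.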

[2] = AUC (0 to infinity) in healthy human at 400 mg, po administered as single dose; type: ADME, organism-based; design: dose 400 mg, route oral, time infinity; conditions: plasma
Procedure, shortened: (§2)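 Single 400-mg oral dose given fasted (fasting stated for the renal study). Assay: validated reverse-phase HPLC-MS/MS, LLOQ 2 ng/ml, range 2 to 1,000 ng/ml. AUC0-∞ = AUC0-last by linear/log trapezoid plus extrapolation. Cmax is read from the data. C12 is the nominal 12-h concentration. Values converted to nM (MW 444.4).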

[3] = Tmax in patient with hepatic insufficiency at 400 mg, po administered as single dose; type: ADME, organism-based; conditions: human, in vivo
Procedure, shortened: (§3)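 Tmax is taken by inspection of the plasma concentration data, using nominal sampling times. Single 400-mg oral dose; plasma sampled from 0 to 72 h, or to 96 h in the hepatic study. Raltegravir is measured by validated reverse-phase HPLC-MS/MS (LLOQ 2 ng/ml).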

[4] = Cmax in healthy human at 400 mg, po administered as single dose; type: ADME, organism-based; design: dose 400 mg, route oral; conditions: in vivo; procedure, shortened: as §2
[5] = Primary phase half life in healthy human at 400 mg, po administered as single dose; type: ADME, organism-based; conditions: in vivo; procedure, shortened: as §1
[6] = Terminal half life in healthy human at 400 mg, po administered as single dose; type: ADME, organism-based; conditions: in vivo; procedure, shortened: as §1
[7] = Plasma concentration in patient with hepatic insufficiency at 400 mg, po administered as single dose measured at 12 hrs post dose; type: ADME, organism-based; conditions: human, read-out: Activity; procedure, shortened: as §2
Homo sapiens [8] = assay: Ratio of plasma concentration in patient with hepatic insufficiency to plasma concentration in healthy human at 400 mg, po administered as single dose measured at 12 hrs post dose; type: ADME, organism-based; conditions: in vivo
Procedure, shortened: (§4)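 Geometric mean ratio, patients/matched healthy controls, for AUC0-∞, Cmax and C12 after a single 400-mg oral dose. Data are natural-log transformed. 90% CIs come from ANCOVA least-squares means, with population and sex as fixed effects and age and BMI as covariates, then exponentiated. n = 8 per group.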

Homo sapiens [9] = assay: Drug level in patient with severe renal insufficiency assessed as recovery of unchanged drug at 400 mg, po administered as single dose; type: ADME, organism-based; conditions: in vivo
Procedure, shortened: (§5)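 Renal study, 10 patients plus 10 matched controls. Urine collected predose and at 0–4, 4–8, 8–12 and 12–24 h after a fasted 400-mg oral dose. Urine diluted and injected directly for HPLC-MS/MS (LLOQ 0.25 µg/ml, range 0.25–25 µg/ml). fe = total amount excreted unchanged ÷ dose × 100%. CLR = […] ÷ plasma AUC0-24.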

[10] = Renal clearance in patient with severe renal insufficiency at 400 mg, po administered as single dose; type: ADME, organism-based, Kidney; conditions: human, in vivo, read-out: CL_renal; procedure, shortened: as §5
[11] = Primary phase half life in patient with hepatic insufficiency at 400 mg, po administered as single dose; type: ADME, organism-based; conditions: human, in vivo; procedure, shortened: as §1
[12] = Plasma concentration in healthy human at 400 mg, po administered as single dose measured at 12 hrs post dose; type: ADME, organism-based; conditions: read-out: Activity; procedure, shortened: as §2
Homo sapiens [13] = assay: Toxicity in human assessed as headache at 400 mg, po administered as single dose; type: organism-based; conditions: in vivo
Procedure, shortened: (§6)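 Safety assessed throughout each study by clinical and laboratory evaluations after a single 400-mg oral dose. Relatedness of adverse experiences to the drug was judged by the investigator.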

[14] = Cmax in patient with hepatic insufficiency at 400 mg, po administered as single dose; type: ADME, organism-based; design: dose 400 mg, route oral; conditions: human, in vivo; procedure, shortened: as §2
[15] = Primary phase half life in patient with severe renal insufficiency at 400 mg, po administered as single dose; type: ADME, organism-based; conditions: human, in vivo; procedure, shortened: as §1
[16] = AUC (0 to infinity) in patient with severe renal insufficiency at 400 mg, po administered as single dose; type: ADME, organism-based; design: dose 400 mg, route oral, time infinity; conditions: human, plasma; procedure, shortened: as §2
[17] = Cmax in patient with severe renal insufficiency at 400 mg, po administered as single dose; type: ADME, organism-based; design: dose 400 mg, route oral; conditions: human, in vivo; procedure, shortened: as §2
[18] = Tmax in patient with severe renal insufficiency at 400 mg, po administered as single dose; type: ADME, organism-based; conditions: human, in vivo; procedure, shortened: as §3
[19] = Plasma concentration in patient with severe renal insufficiency at 400 mg, po administered as single dose measured at 12 hrs post dose; type: ADME, organism-based; conditions: human, read-out: Activity; procedure, shortened: as §2
[20] = Renal clearance in healthy human at 400 mg, po administered as single dose; type: ADME, organism-based, Kidney; conditions: in vivo, read-out: CL_renal; procedure, shortened: as §5
[21] = AUC (0 to infinity) in patient with hepatic insufficiency at 400 mg, po administered as single dose; type: ADME, organism-based; design: dose 400 mg, route oral, time infinity; conditions: human, plasma; procedure, shortened: as §2
Homo sapiens [22] = assay: Toxicity in human assessed as mouth ulceration at 400 mg, po administered as single dose; type: organism-based; conditions: in vivo; procedure, shortened: as §6
Homo sapiens [23] = assay: Ratio of Cmax in patient with hepatic insufficiency to Cmax in healthy human at 400 mg, po administered as single dose; type: ADME, organism-based; conditions: in vivo
Procedure, shortened: (§7)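 Single 400-mg oral raltegravir dose to patients (moderate hepatic or severe renal insufficiency) and matched healthy controls; plasma raltegravir measured by HPLC-MS/MS. Cmax read by inspection, ln-transformed. Geometric mean ratio (patient/healthy) with 90% CI from ANCOVA least-squares means: population and sex fixed effects, age and BMI covariates.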

Homo sapiens [24] = assay: Ratio of Cmax in patient with severe renal insufficiency to Cmax in healthy human at 400 mg, po administered as single dose; type: ADME, organism-based; conditions: in vivo; procedure, shortened: as §7
[25] = Terminal half life in patient with severe renal insufficiency at 400 mg, po administered as single dose; type: ADME, organism-based; conditions: human, in vivo; procedure, shortened: as §1
Homo sapiens [26] = assay: Ratio of plasma concentration in patient with hepatic insufficiency to plasma concentration in healthy human at 400 mg, po administered as single dose; type: ADME, organism-based; conditions: in vivo; procedure, shortened: as §4

In the case of `Cc1nnc(C(=O)NC(C)(C)c2nc(C(=O)NCc3ccc(F)cc3)c(O)c(=O)n2C)o1` [RALTEGRAVIR], the half-life [1] is reported as 7 h, the AUC(0-inf) [2] is reported as 19.7 µM·h and the Tmax [3] is reported as 2.5 h. It also gave a Cmax [4] of 5680 nM, a half-life [5] of 1.1 h and a half-life [6] of 9.3 h. For the same compound, the concentration at 12 h [7] was 143 nM, the Activity (Homo sapiens [8]) was 1.26 nM and the “fold change (FC)” value (Homo sapiens [9]) was 0.5. It also gave a CL renal [10] of 2.7 mL/min, a half-life [11] of 1.49 h and a concentration at 12 h [12] of 106 nM. For the same compound, the Activity (Homo sapiens [13]) was “Toxic”, the Cmax [14] was 4410 nM and the half-life [15] was 1.38 h. For the same compound, the AUC(0-inf) [16] was 16.8 µM·h, the Cmax [17] was 3850 nM and the Tmax [18] was 3.5 h. It also gave a concentration at 12 h [19] of 135 nM, a CL renal [20] of 31.5 mL/min and an AUC(0-inf) [21] of 17.7 µM·h. For the same compound, the Activity (Homo sapiens [22]) was “Toxic”, the Cmax (Ratio) (Homo sapiens [23]) was 0.63 and the Cmax (Ratio) (Homo sapiens [24]) was 0.68. The half-life [25] was 17.2 h and the Activity (Homo sapiens [26]) was 1.26 nM.

Source: ChEMBL document CHEMBL1649175, “Lack of a clinically important effect of moderate hepatic insufficiency and severe renal insufficiency on raltegravir pharmacokinetics” (Antimicrob Agents Chemother, 2009)
